# Results taken from BindingDB's records for doi:10.1016/j.bmc.2019.03.030 (Northwestern University, 2019).
# Molecular target: Sigma non-opioid intracellular receptor 1 (Homo sapiens, UniProt Q99720)
# Assay: Displacement of [3H]-(+)-pentazocine from sigma1 receptor (unknown origin) expressed in HEK293 cell membranes after 120 mins by microbeta scintillation counting method
# Summary of the method: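 Radioligand binding run by an external screening program; sigma-1 tracer [3H]-pentazocine, sigma-2 tracer [3H]-DTG. Each compound first tested at a single 10 μM concentration. Those giving >50% inhibition were then titrated over a dose range to derive pKi.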
# Chain of Sigma non-opioid intracellular receptor 1 (Q99720 whole entry): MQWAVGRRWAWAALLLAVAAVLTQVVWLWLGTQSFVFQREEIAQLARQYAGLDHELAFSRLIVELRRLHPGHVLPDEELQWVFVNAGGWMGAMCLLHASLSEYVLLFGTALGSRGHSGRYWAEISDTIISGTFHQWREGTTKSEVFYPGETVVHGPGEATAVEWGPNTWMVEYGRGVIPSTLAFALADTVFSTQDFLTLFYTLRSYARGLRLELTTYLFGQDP
smiles,measurement,value
O=C(c1c2c(nn1-c1ccc(F)cc1)CCC(NCc1ccc(F)cc1)C2)N1CCCCC1 (stereo unspecified),Ki,16 nM
